Test results as given in ChEMBL document CHEMBL3608306, “Design, synthesis and evaluation of new GEQ derivatives as inhibitors of InhA enzyme and Mycobacterium tuberculosis growth” (Eur J Med Chem, 2015).
In brackets after ≈: the same amount, converted by molar mass.

What was measured:
[1] = test system: Mycobacterium tuberculosis; test: Antimycobacterial activity against Mycobacterium tuberculosis H37Rv after 21 days by microbroth dilution method; type: functional
[2] = Inhibition of Mycobacterium tuberculosis His6-tagged InhA expressed in Escherichia coli BL21 using 2-trans-dodecenoyl-CoA as substrate assessed as conversion of NADH to NAD+
Method in brief: (§1)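 Triplicate NADH-dependent reduction of the substrate analogue 2-trans-dodecenoyl-CoA by InhA, with NADH oxidation to NAD+ followed as the fall in absorbance at 340 nm. Percent inhibition was screened at 50 µM, or at 10 µM where solubility limited. IC50 came from 4-parameter curve fits of at least six concentrations.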

[3] = test system: Mycobacterium tuberculosis; test: Inhibition of Mycobacterium tuberculosis His6-tagged InhA expressed in Escherichia coli BL21 using 2-trans-dodecenoyl-CoA as substrate assessed as conversion of NADH to NAD+ at 10 uM relative to control; method in brief: as §1
[4] = test system: Mycobacterium tuberculosis; test: Inhibition of Mycobacterium tuberculosis His6-tagged InhA expressed in Escherichia coli BL21 using 2-trans-dodecenoyl-CoA as substrate assessed as conversion of NADH to NAD+ at 50 uM relative to control; method in brief: as §1
[5] = test system: Mycobacterium tuberculosis; test: Antimycobacterial activity against Mycobacterium tuberculosis H37Rv after 21 days by microbroth dilution method in presence of 3 ug/ml efflux pump inhibitor reserpine; type: functional; details: 504 h
[6] = test system: Mycobacterium tuberculosis; test: Antimycobacterial activity against Mycobacterium tuberculosis H37Rv after 21 days by microbroth dilution method in presence of 40 ug/ml efflux pump inhibitor verapamil; type: functional; details: 504 h
[7] = test system: Mycobacterium tuberculosis; test: Antimycobacterial activity against Mycobacterium tuberculosis H37Rv after 21 days by microbroth dilution method in presence of 7.5 ug/ml efflux pump inhibitor CCCP; type: functional; details: 504 h
[8] = test system: Mycobacterium tuberculosis; test: Ratio of MIC for Mycobacterium tuberculosis H37Rv in absence of verapamil to MIC for Mycobacterium tuberculosis H37Rv in presence of verapamil; type: functional
[9] = test system: Mycobacterium tuberculosis; test: Antimycobacterial activity against Mycobacterium tuberculosis by Alamar blue assay; type: functional
[10] = test system: Mycobacterium tuberculosis; test: Ratio of MIC for Mycobacterium tuberculosis H37Rv in absence of CCCP to MIC for Mycobacterium tuberculosis H37Rv in presence of CCCP; type: functional
[11] = test system: Mycobacterium tuberculosis; test: Antimycobacterial activity against Mycobacterium tuberculosis by CFU counting method; type: functional
[12] = test system: Mycobacterium tuberculosis; test: Ratio of MIC for Mycobacterium tuberculosis H37Rv in absence of reserpine to MIC for Mycobacterium tuberculosis H37Rv in presence of reserpine; type: functional
[13] = test system: Mycobacterium tuberculosis; test: Inhibition of Mycobacterium tuberculosis His6-tagged InhA expressed in Escherichia coli BL21 using 2-trans-dodecenoyl-CoA as substrate assessed as conversion of NADH to NAD+ at 250 nM relative to control
Method in brief: (§2)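 Chirally separated enantiomers were tested for InhA inhibition at 5 µM or 250 nM, run in triplicate. The assay used 2-trans-dodecenoyl-CoA substrate and NADH, read as the decrease in absorbance at 340 nm from NADH oxidation to NAD+. IC50 came from 4-parameter fits of at least six points.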

[14] = test system: Mycobacterium tuberculosis; test: Inhibition of Mycobacterium tuberculosis His6-tagged InhA expressed in Escherichia coli BL21 using 2-trans-dodecenoyl-CoA as substrate assessed as conversion of NADH to NAD+ at 5 uM relative to control; method in brief: as §2
[15] = Mycobacterium tuberculosis, H37Rv, 504 h, read-out: MIC

SMILES | MIC [1, 15] [µM] | IC50 [2] [nM] | inhibition [3] [%] | inhibition [4] [%] | also measured
O=C(Nc1ccccc1)N1CCN(C2c3ccccc3-c3ccccc32)CC1 | > 27.1 | 1180 | 79 | 84 | 
O=C(c1ccc2[nH]ccc2c1)N1CCN(C2c3ccccc3-c3ccccc32)CC1 | 50.1 (≈ 19.7 µg/mL) | 860 | 81 | 87 | MIC [5]: 25.4 µM; MIC [6]: < 12.7 µM; MIC [7]: < 12.7 µM; Ratio [8]: >4; MIC [9]: > 125 µM; Ratio [10]: >4; MIC [11]: > 125 µM
O=C(c1ccccc1)N1CCN(C2c3ccccc3-c3ccccc32)CC1 | 14.1 (≈ 5 µg/mL) | 490 | 94 | 94 | MIC [5]: 56.5 µM; MIC [6]: 56.5 µM; MIC [7]: < 3.5 µM; Ratio [10]: >5
O=S(=O)(c1ccccc1)N1CCN(C2c3ccccc3-c3ccccc32)CC1 | > 25.6 |  |  | 12 | 
c1ccc2c(c1)-c1ccccc1C2N1CCNCC1 | > 39.9 |  |  | 7 | 
CCCCC(=O)N1CCN(C2c3ccccc3-c3ccccc32)CC1 | 29.9 (≈ 10 µg/mL) |  | 45 | 75 | 
CCCCCCCCC(=O)N1CCN(C2c3ccccc3-c3ccccc32)CC1 | 12.8 (≈ 5 µg/mL) |  | 22 | 47 | 
S=C(c1ccccc1)N1CCN(C2c3ccccc3-c3ccccc32)CC1 | 13.5 (≈ 5 µg/mL) |  |  | 31 | 
S=C(Nc1ccccc1)N1CCN(C2c3ccccc3-c3ccccc32)CC1 | > 25.9 |  | 32 | 57 | 
CCCCNC(=O)N1CCN(C2c3ccccc3-c3ccccc32)CC1 | 14.3 (≈ 5 µg/mL) |  | 42 | 68 | 
CCCCCCCCNC(=O)N1CCN(C2c3ccccc3-c3ccccc32)CC1 | > 24.7 |  |  | 34 | 
O=C(Nc1ccc([N+](=O)[O-])cc1)N1CCN(C2c3ccccc3-c3ccccc32)CC1 | 12.1 (≈ 5.02 µg/mL) |  |  | 33 | 
O=C(c1ccccc1)N1CCC(C2c3ccccc3-c3ccccc32)CC1 | 28.3 (≈ 10 µg/mL) | 940 | 88 | 93 | 
O=C1CN(C2c3ccccc3-c3ccccc32)CCN1C(=O)c1ccccc1 | > 27.1 |  |  | 26 | 
[O-][S+](c1ccccc1)N1CCN(C2c3ccccc3-c3ccccc32)CC1 (racemic) | > 26.7 |  |  | 14 | 
CP(=O)(c1ccccc1)N1CCN(C2c3ccccc3-c3ccccc32)CC1 (racemic) | > 24.7 |  |  | 17 | 
COP(=O)(c1ccccc1)N1CCN(C2c3ccccc3-c3ccccc32)CC1 (racemic) | > 25.7 |  |  | 17 | 
CCCCCCc1ccc2c(c1)C(N1CCN(C(=O)c3ccccc3)CC1)c1ccccc1-2 (racemic) | 22.8 (≈ 10 µg/mL) |  | 45 | 48 | 
CCCCCCCCc1ccc2c(c1)C(N1CCN(C(=O)c3ccccc3)CC1)c1ccccc1-2 (racemic) | > 21.4 |  | 27 | 54 | 

SMILES | MIC [1, 15] [µM] | IC50 [2] [nM] | inhibition [3] [%] | inhibition [4] [%] | also measured
CCCCCCc1ccc2c(c1)-c1ccccc1C2N1CCN(C(=O)c2ccccc2)CC1 (racemic) | 22.8 (≈ 10 µg/mL) | 1000 | 52 | 60 | 
COc1ccc2c(c1)-c1ccccc1C2N1CCN(C(=O)c2ccccc2)CC1 (racemic) [listing 1 of 2 here] | 26 (≈ 10 µg/mL) | 2690 |  |  | 
CCCOc1ccc2c(c1)-c1ccccc1C2N1CCN(C(=O)c2ccccc2)CC1 (racemic) | 24.2 (≈ 9.98 µg/mL) | 1010 | 84 | 91 | 
CCCCCCOc1ccc2c(c1)-c1ccccc1C2N1CCN(C(=O)c2ccccc2)CC1 (racemic) [listing 1 of 2 here] | 22 (≈ 10 µg/mL) | 200 |  |  | 
CCCOc1ccc2c(c1)C(N1CCN(C(=O)c3ccccc3)CC1)c1ccccc1-2 (racemic) | > 24.2 | 1300 | 83 | 88 | 
O=C(c1ccccc1)N1CCN(C2c3ccccc3-c3cc(OCc4ccccc4)ccc32)CC1 (racemic) | > 21.7 | 1000 | 57 | 63 | 
CCCCCCOc1ccc2c(c1)-c1ccccc1C2C1CCN(C(=O)c2ccccc2)CC1 (racemic) | 88.2 (≈ 40 µg/mL) | 1050 | 71 | 64 | MIC [5]: 22.1 µM; MIC [6]: 44.1 µM; Ratio [8]: 2; Ratio [12]: 4
CCCCCCOc1ccc2c(c1)-c1ccccc1C2N1CCN(C(=O)c2ccccc2)CC1 (racemic) [listing 2 of 2 here] |  |  | 70 | 79 | inhibition [13]: 53%
COc1ccc2c(c1)-c1ccccc1C2N1CCN(C(=O)c2ccccc2)CC1 (racemic) [listing 2 of 2 here] |  |  | 74 | 92 | inhibition [14]: 60%
CCCCCCOc1ccc2c(c1)-c1ccccc1C2N1CCN(C(=O)c2ccccc2)CC1 (single isomer, unassigned) [listing 1 of 2 here] |  |  |  |  | MIC [1]: >22 µM
CCCCCCOc1ccc2c(c1)-c1ccccc1C2N1CCN(C(=O)c2ccccc2)CC1 (single isomer, unassigned) [listing 2 of 2 here] |  |  |  |  | inhibition [13]: 0%
COc1ccc2c(c1)-c1ccccc1C2N1CCN(C(=O)c2ccccc2)CC1 (single isomer, unassigned; enantiomer 1) [listing 1 of 2 here] |  |  |  |  | MIC [1]: >26 µM
COc1ccc2c(c1)-c1ccccc1C2N1CCN(C(=O)c2ccccc2)CC1 (single isomer, unassigned; enantiomer 1) [listing 2 of 2 here] |  |  |  |  | inhibition [14]: 11%
CCCCCCOc1ccc2c(c1)-c1ccccc1C2N1CCN(C(=O)c2ccccc2)CC1 (single isomer, unassigned; enantiomer 2) [listing 1 of 2 here] |  | 102 |  |  | MIC [1]: 11 µM (≈ 5 µg/mL); MIC [5]: < 2.7 µM; MIC [6]: 11 µM; MIC [7]: < 2.7 µM; Ratio [12]: >4; Ratio [10]: >4
CCCCCCOc1ccc2c(c1)-c1ccccc1C2N1CCN(C(=O)c2ccccc2)CC1 (single isomer, unassigned; enantiomer 2) [listing 2 of 2 here] |  |  |  |  | inhibition [13]: 71%
COc1ccc2c(c1)-c1ccccc1C2N1CCN(C(=O)c2ccccc2)CC1 (stereo in doubt; 31b) [listing 1 of 2 here] |  | 2070 |  |  | 
COc1ccc2c(c1)-c1ccccc1C2N1CCN(C(=O)c2ccccc2)CC1 (stereo in doubt; 31b) [listing 2 of 2 here] |  |  |  |  | inhibition [14]: 68%
NNC(=O)c1ccncc1 [ISONIAZID] | 0.4 (≈ 0.0549 µg/mL) |  |  |  | 
